Data taken from publication PMC4339263 (Health physics, 2015).
“And” between values parts separate entries of the source, which are not always exact repeats. Identical values can stand only once. Like-named read-outs stand apart in the source and are kept apart here.

Tests used:
[1] = Competitive binding of ^241Am in human plasma; details: for EC50 / EC90 / logistic equation parameter a (slope) / logistic equation parameter b (inflection point) / logistic equation parameter c (asymptote, fraction of bound ^241Am): human plasma, 3 nM ^241Am nitrate, 37°C; for logistic equation parameter a (slope) / logistic equation parameter b (inflection point) / logistic equation parameter c (asymptote, fraction of bound ^241Am): estimate ± 95% conf. interval
Summary of the method: (§1)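 Ligand stocks were in 10 mM sodium phosphate, pH 7.4, and added to plasma at 0.5–750 µM final, with ^241Am nitrate (stock in 1 M HCl). Samples were incubated at 37°C with mild agitation, then protein-bound Am was removed on a 3K ultrafilter (14,000×g, 30 min). Ligand-bound and cationic Am in the filtrate were separated on strong cation-exchange spin columns, and each fraction was gamma-counted (40–80 keV). Bound fraction was fitted against log concentration by logistic Gauss-Newton regression, and EC50 was taken at half of the asymptote.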

[2] = Competitive binding of ^241Am in rat plasma; details: 3 nM ^241Am nitrate, 37°C; for logistic equation parameter a (slope) / logistic equation parameter b (inflection point) / logistic equation parameter c (asymptote, fraction of bound ^241Am): estimate ± 95% conf. interval
Summary of the method: as §1

Ionization = format: physicochemical; details: 5 mM ligand in 0.15 M KCl
Summary of the method: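 The free ligand was titrated with acid and then with base. After each addition it was equilibrated for 30 s, and pH was then read on a glass electrode with an Ag/AgCl reference. Ligand integrity was checked afterwards by HPLC with charged aerosol detection. Constants were calculated from three replicates.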

[3] = Solvent extraction study of the Am; format: binding; details: for calculated formation constant (log K) of the ^241Am-ligand complex: calculated from lg β^cond and pKa values; for conditional stability constant (lg β^cond) of the ^241Am complex: pH 1.3, I = 0.1 M NaCl, 25°C, 0.1 M HDEHP in dodecane
Summary of the method: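 Tracer ^241Am (16.7 MBq L-1) was partitioned between the organic and aqueous phases, with ligand at 0.05–100 µM in the aqueous phase. Samples were vortexed, shaken for 60 min, and centrifuged (10,000×g, 10 min). Both phases were gamma-counted (40–80 keV window), in triplicate. D0 came from a ligand-free aqueous phase. lg β^cond was obtained from a linear fit of […] against ligand concentration, and formation constants were then derived using the pKa values.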

[4] = Competitive binding of ^241Am in beagle plasma; details: 3 nM ^241Am nitrate, 37°C; for logistic equation parameter a (slope) / logistic equation parameter b (inflection point) / logistic equation parameter c (asymptote, fraction of bound ^241Am): estimate ± 95% conf. interval
Summary of the method: as §1

[5] = Pharmacokinetics of C2E2 in beagle dogs; format: in vivo
Summary of the method: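 Dogs were 8–10 months old and weighed 10.1–12.0 kg. They were fasted overnight and dosed by gavage (12.05 mg mL-1 solution), with food returned about 2 h later. Jugular blood was drawn pre-dose and at 0.5–24 h into fluoride/oxalate tubes. Plasma was acidified with 20% formic acid and stored at –80 °C. Analysis was by LC/MS/MS with ^13C internal standards; the acid metabolite was measured as its Fe(III) complex in negative-ion mode. Data were fitted to a two-compartment model.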

[6] = format: in vivo, beagle; details: beagles, 100 mg kg^−1 oral C2E2
[7] = oral; ref Volf, 1984; cited from earlier work
[8] = reported for DTPA; cited from earlier work
[9] = ref Martell, 1982; cited from earlier work
[10] = cited from earlier work; for stability constant (log K) of the americium complex: ref Ansoborlo et al., 2007
[11] = 100 mg kg^−1 oral, two-compartment model

| Compound | EC50 [1] [µM] | EC90 [1] [µM] | logistic equation parameter a (slope) [1] | logistic equation parameter b (inflection point) [1] | logistic equation parameter c (asymptote, fraction of bound ^241Am) [1] | EC50 [2] [µM] | EC90 [2] [µM] | logistic equation parameter a (slope) [2] | logistic equation parameter b (inflection point) [2] | logistic equation parameter c (asymptote, fraction of bound ^241Am) [2] | pKa1 (Ionization) | pKa2 (Ionization) | pKa3 (Ionization) | calculated formation constant (log K) of the ^241Am-ligand complex [3] | conditional stability constant (lg β^cond) of the ^241Am complex [3] | EC50 [4] [µM] | EC90 [4] [µM] | logistic equation parameter a (slope) [4] | logistic equation parameter b (inflection point) [4] | logistic equation parameter c (asymptote, fraction of bound ^241Am) [4] | other results |
| --- | --- | --- | --- | --- | --- | --- | --- | --- | --- | --- | --- | --- | --- | --- | --- | --- | --- | --- | --- | --- | --- |
| CCOC(=O)CN(CCN(CCN(CC(=O)O)CC(=O)O)CC(=O)O)CC(=O)O [C2E1, monoethyl ester of DTPA] | 5.26 | 19 | 0.16 ± 0.03 | 5.26 ± 0.74 | 55.22 ± 1.06 | 25.5 | 60.1 | 0.06 ± 0.01 | 25.50 ± 3.36 | 45.74 ± 1.51 | 9.63 ± 0.03 | 6.35 ± 0.38 | 2.99 ± 0.05 | 21.7 ± 0.5 | 2.46 | 2.02 | 5.87 | 0.57 ± 0.13 | 2.02 ± 0.38 | 61.69 ± 1.4 | pKa4 (Ionization): 1.72 ± 1.5; pKa5 (Ionization): 1.18 ± 0.45; pKa6 (Ionization): < 1.5; pKa7 (Ionization): < 1.5 |
| CCOC(=O)CN(CCN(CCN(CC(=O)O)CC(=O)OCC)CC(=O)O)CC(=O)O [C2E2, DTPA diethyl ester] | 8.87 | 18.4 | 0.23 ± 0.04 | 8.87 ± 0.80 | 60.29 ± 1.25 | 46.2 | 101 | 0.04 ± 0.00 | 46.17 ± 3.43 | 54.62 ± 1.58 | 9.40 ± 0.02 | 4.68 ± 0.02 | 3.52 ± 0.03 | 19.6 and 19.6 ± 0.2 | 1.36 | 4.91 | 10.8 | 0.37 ± 0.02 | 4.91 ± 0.18 | 64.79 ± 0.50 | fraction of the absorbed dose metabolized to C2E1 or DTPA ([5]; 100 mg kg^−1 oral): ~ 2%; difference between AUC0–24 of males and females ([5]; 100 mg kg^−1 oral, two males and two females): no significant difference; elimination half-life from the first compartment [5, 11]: 0.69 h; elimination half-life from the second compartment [5, 11]: 6.66 h; time to peak plasma concentration after administration ([5]; single 100 mg kg^−1 oral gavage): 1 h; difference between concentration required for chelation in humans and dogs ([1]; human vs dog plasma): less than 2 fold; difference between concentration required for chelation in humans and rats ([1]; human vs rat plasma): greater than 5 fold; time plasma concentration is above the 50% maximal binding threshold [6]: 4.7 h; pKa4 (Ionization): 1.87 ± 0.05; pKa5 (Ionization): 1.76 ± 0.05; pKa6 (Ionization): 1.45 ± 0.09; stability of the ^241Am complex lower than that of the DTPA-^241Am complex [3]: 6 log units; strength of americium binding relative to the strongest ligand in the plasma ([3]; compared with the americium-transferrin complex): nine orders of magnitude higher |
| O=C(O)CN(CCN(CC(=O)O)CC(=O)O)CCN(CC(=O)O)CC(=O)O [DTPA, Diethylenetriaminepentaacetic acid, reference compound] | 2.82 | 5.05 | 0.98 ± 0.13 | 2.82 ± 0.30 | 55.88 ± 1.40 | 5.36 | 12.4 | 0.31 ± 0.03 | 5.36 ± 0.43 | 35.69 ± 0.85 | – | – | – | 25.4 ± 0.3 | 2.70 | 1.08 | 2.25 | 1.87 ± 0.69 | 1.08 ± 0.18 | 54.75 ± 2.16 | bioavailability [7]: ~ 3%; pKa1 [8]: 10.51 ± 0.01; pKa2 [8]: 8.54 ± 0.02; pKa3 [8]: 4.31 ± 0.02; pKa4 [8]: 2.55 ± 0.05; pKa5 [8]: 1.80 ± 0.05; pKa6 [8]: 1.60 ± 0.15; pKa7 [8]: 1.45 ± 0.15; stability constant (log K) with iron [9]: 28.0 |
| O=C(O)CC(O)(CC(=O)O)C(=O)O [citrate] | – | – | – | – | – | – | – | – | – | – | – | – | – | – | – | – | – | – | – | – | stability constant (log K) of the americium complex [10]: 8.6 |
| O=[N+]([O-])O [nitrate] | – | – | – | – | – | – | – | – | – | – | – | – | – | – | – | – | – | – | – | – | affinity for americium (log K) ([10]; ref Silva and OECD Nuclear Energy Agency., 1995): 1.3 |
| transferrin: plasma protein that binds about 30% of the total ^241Am | – | – | – | – | – | – | – | – | – | – | – | – | – | – | – | – | – | – | – | – | stability constant (log K) of the americium complex [10]: 10.4 |
